Measurements reported in ChEMBL document CHEMBL3124751, “The versatile nature of the 6-aminoquinolone scaffold: identification of submicromolar hepatitis C virus NS5B inhibitors” (J Med Chem, 2014).

Assays:
[1] = test system: Hepatitis C virus; assay: Antiviral activity against Hepatitis C virus genotype 1b I389luc-ubi-neo/NS3-3'/5.1 replicon in Huh 5-2 cells assessed as inhibition of replicon replication after 72 hrs by replicon system assay; format: functional, organism-based, Hepacivirus hominis; conditions: Huh-5-2, 72 h
How it was run: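 Huh 5-2 replicon cells seeded at 6 500 cells/well one day before compound in DMEM with 10% FCS, 1% non-essential amino acids, 1% penicillin/streptomycin, no Geneticin. Four-step 1-to-5 or eight-step 1-to-2 dilutions, 72 h at 37 °C, 5% CO₂. Luciferase luminescence read after lysis, as % of untreated controls. EC50/EC90 from dose-response curves, means of at least three independent experiments.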

[2] = Inhibition of Hepatitis C virus genotype 1b HC-J4 recombinant N-terminal histidine tagged truncated NS5B polymerase lacking C-terminal 21 amino acids assessed as standard-primer dependent elongation reaction using poly rA/U12 as template after 1 hr by liquid scintillation counting analysis; design: species or system Hepatitis C virus isolate HC-J4
How it was run: (§1)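 Construct is His-tagged HC-J4 NS5B CΔ21, Ni-NTA purified. Poly rA/U12 primer-dependent elongation run 1 h at 30 °C, then stopped with chilled 5% TCA/0.5 mM pyrophosphate. Products collected on GF-B filters and counted by scintillation. Activity expressed relative to DMSO control. Screen at 25 μM. IC50 from 8–12 concentrations in duplicate, two independent experiments, by nonlinear regression.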

[3] = test system: Hepatitis C virus isolate HC-J4; assay: Inhibition of Hepatitis C virus genotype 1b HC-J4 recombinant N-terminal histidine tagged truncated NS5B polymerase lacking C-terminal 21 amino acids assessed as standard-primer dependent elongation reaction using poly rA/U12 as template at 25 uM after 1 hr by liquid scintillation counting analysis; how it was run: as §1
[4] = Cytostatic activity against human Huh5-2 cells assessed as cell viability after 72 hrs by MTS assay; format: cell-based; conditions: huh-5-2, 72 h
How it was run: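 Huh 5-2 cells carry genotype 1b I389luc-ubineo/NS3-3'/5.1 replicon, maintained with 2% Geneticin. Seeded at 6 500 cells/well in Geneticin-free assay medium, overnight. Four-step 1:5 dilution screen or eight-step 1:2 series, 72 h at 37 °C. 5% MTS for 1.5 h, absorbance at 498 nm as % of untreated. CC50 from dose-response, mean of ≥3 independent experiments.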

[5] = Selectivity index, ratio of CC50 for human Huh5-2 cells to EC50 for Hepatitis C virus genotype 1b I389luc-ubi-neo/NS3-3'/5.1 replicon in Huh 5-2 cells; format: toxicity, cell-based; conditions: read-out: Ratio CC50/EC50
How it was run: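 Huh 5-2 replicon cells seeded at 6,500/well, overnight at 37 °C; compound dilution series (four-step 1:5 screen, eight-step 1:2 dose-response), 72 h. Antiviral: luciferase luminescence versus untreated controls. Parallel anti-metabolic: 5% MTS 1.5 h, absorbance 498 nm. EC50, CC50 from dose-response curves, means of at least three independent experiments; SI = CC50/EC50.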

[6] = Cytostatic activity against human Huh-9-13 cells assessed as cell viability after 72 hrs by MTS assay; format: cell-based
How it was run: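 Huh 9–13 subgenomic replicon cells seeded at 6 500 cells/well in DMEM with 10% FCS, 1% non-essential amino acids, 1% penicillin/streptomycin, then incubated overnight. Compound dilution series given, 72 h at 37 °C, 5% CO₂. Medium replaced with 5% MTS in phenol red-free medium for 1.5 h. Absorbance read at 498 nm as % of untreated. CC50 taken from dose-response, mean of ≥3 independent experiments.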

[7] = Selectivity index, ratio of CC50 for human Huh-9-13 cells to EC50 for Hepatitis C virus genotype 1b I389luc-ubi-neo/NS3-3'/5.1 replicon in Huh-9-13 cells; format: toxicity, cell-based; conditions: read-out: Ratio CC50/EC50
How it was run: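 Huh 9-13 replicon cells, setup and 72 h compound exposure as for Huh 5-2; CC50 by MTS in parallel. Antiviral readout: replicon RNA by one-step RT-qPCR of cell-to-cDNA lysates (300 nM each primer, 60 nM probe; 40 cycles), expressed as percentage of untreated controls to give EC50; SI = CC50/EC50.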

[8] = Cytotoxicity against human Huh-9-13 cells assessed as alteration in cell morphology by microscopic analysis; format: cell-based
[9] = test system: Hepatitis C virus; assay: Antiviral activity against Hepatitis C virus genotype 1b I389luc-ubi-neo/NS3-3'/5.1 replicon in Huh 9-13 cells assessed as reduction in replicon RNA level after 72 hrs by RT-PCR analysis; format: functional, organism-based, Hepacivirus hominis
[10] = Binding affinity to Hepatitis C virus isolate Con1 C-terminal hexahistidine fusion-tagged NS5B polymerase ectodomain by surface plasmon resonance assay
How it was run: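 Con1 NS5B ectodomain (C-terminal His6) amine-coupled to CM5 chip at 4–5 kRU from 10 mM MES pH 6.0. Running buffer TBS-P (20 mM Tris pH 7.4, 130 mM NaCl, 0.05% Tween20, 5% DMSO). Compound injected 60 s at 30 μL/min, two-fold series 6–200 μM. Reference/blank subtraction, solvent correction; KD from global 1:1 Langmuir fit.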

[11] = Binding affinity to Hepatitis C virus truncated NS5B polymerase lacking C-terminal 21 amino acids after 5 mins by fluorescence quenching assay; design: species or system Hepacivirus hominis
How it was run: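 NS5B CΔ21 at 1 μM final in 50 mM Tris-HCl pH 7.8, 50 mM NaCl, 10% glycerol, 10% DMSO, 0.5 mM MnCl2. Serially diluted compound or DMSO, 5 min at room temperature. Intrinsic fluorescence excitation 280 nm, emission 330 nm; buffer-plus-compound background subtracted. KD fitted to ΔF/ΔFmax = [compound]total/(KD + [compound]total).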

Row | Compound | EC50 [1] | IC50 [2] | inhibition [3] | CC50 [4] | selectivity ratio [5] | EC90 [1] | CC50 [6] | selectivity ratio [7] | Activity [8] | EC50 [9] | Kd [10] | Kd [11]
1 | Cc1ccccc1COC(=O)c1cn(Cc2ccc(C(F)(F)F)cc2F)c2cc(Cl)c(N)cc2c1=O | 1.5 µM | 1.41 µM | > 50% | 10.5 µM | 6.8 |  |  |  |  |  |  | 
2 | Nc1cc2c(=O)c(C(=O)OCc3ccc(Cl)cc3)cn(Cc3ccc(Cl)cc3)c2cc1N1CCN(c2ccccn2)CC1 | 2.2 µM | 0.069 µM | > 50% | > 244 µM | > 111 | 13.5 µM | > 163 µM | > 54 | Toxic | 3.03 µM |  | 
3 | COc1cc2c(=O)c(C(=O)OCc3ccc(C)cc3)cn(Cc3ccc(C(F)(F)F)cc3F)c2cc1OC | 2.02 µM | 0.211 µM |  | 42.3 µM | 21 | 4.7 µM |  |  |  |  |  | 
4 | Nc1cc2c(=O)c(C(=O)OCc3ccc(Cl)cc3)cn(Cc3ccc(Cl)cc3)c2cc1N1CCN(c2cccc(C(F)(F)F)c2)CC1 | 23.8 µM | 6.13 µM | > 50% | > 147 µM |  | 94.6 µM |  |  |  |  |  | 
5 | Nc1cc2c(=O)c(C(=O)OCc3ccc(Cl)cc3)cn(Cc3ccc(Cl)cc3)c2cc1N1CCNCC1 | 1.7 µM | 0.067 µM | > 50% | 3.7 µM | 2.3 |  |  |  |  |  |  | 
6 | Nc1cc2c(=O)c(C(=O)OCc3ccc(Cl)cc3)cn(Cc3ccc(Cl)cc3)c2cc1Cl | > 200 µM |  |  | > 200 µM |  | > 200 µM |  |  |  |  |  | 
7 | CCOC(=O)c1cn(Cc2ccc(Cl)cc2)c2cc(N3CCN(c4ccccn4)CC3)c(N)cc2c1=O | 31.3 µM | 3.06 µM |  | > 193 µM | > 6.2 |  |  |  |  |  |  | 
8 | Nc1cc2c(=O)c(C(=O)OCc3ccc(Cl)cc3)cn(Cc3ccc(Cl)cc3)c2cc1N1CCN(c2nc3ccccc3s2)CC1 | 8.6 µM | 0.138 µM | > 50% | > 169 µM |  |  |  |  |  |  |  | 
9 | Cc1ccc(COC(=O)c2cn(Cc3ccc(C(F)(F)F)cc3F)c3cc(Cl)c(N)cc3c2=O)cc1 | 72.3 µM | 0.154 µM | > 50% | > 192 µM |  | > 192 µM |  |  |  |  |  | 
10 | CN1CCN(c2cc3c(cc2N)c(=O)c(C(=O)OCc2ccc(Cl)cc2)cn3Cc2ccc(Cl)cc2)CC1 | 2.7 µM | 0.04 µM | > 50% | 2.8 µM | 1.2 |  |  |  |  |  | 14 µM | 1.2 µM
11 | Nc1cc2c(=O)c(C(=O)O)cn(Cc3ccc(Cl)cc3)c2cc1N1CCN(c2ccccn2)CC1 | 7.3 µM | 23.7 µM |  | > 204 µM |  |  |  |  |  |  |  | 
